Experimental findings from ChEMBL document CHEMBL3286244, “Chlorpheniramine Analogues Reverse Chloroquine Resistance in Plasmodium falciparum by Inhibiting PfCRT” (ACS Med Chem Lett, 2014) are described below.

In assay [1] the target is T1, Chloroquine resistance transporter (Plasmodium falciparum) (UniProt Q9N623).
T1 sequence (whole entry): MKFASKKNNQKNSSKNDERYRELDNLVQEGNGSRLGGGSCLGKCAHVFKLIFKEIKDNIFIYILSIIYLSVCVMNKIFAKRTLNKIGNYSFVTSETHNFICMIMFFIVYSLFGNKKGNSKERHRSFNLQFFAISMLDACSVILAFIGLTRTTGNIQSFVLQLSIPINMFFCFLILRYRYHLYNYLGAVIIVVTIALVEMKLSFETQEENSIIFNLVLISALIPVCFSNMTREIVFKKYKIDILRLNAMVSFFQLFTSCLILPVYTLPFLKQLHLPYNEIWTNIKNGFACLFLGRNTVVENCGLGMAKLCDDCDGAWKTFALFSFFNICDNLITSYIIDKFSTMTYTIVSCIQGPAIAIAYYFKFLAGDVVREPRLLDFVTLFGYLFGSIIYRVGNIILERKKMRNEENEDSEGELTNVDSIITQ
As to the kind of experiment: Inhibition of CTR in Plasmodium falciparum C67G8 expressing chloroquine-resistance-conferring pfcrt alleles assessed as increase of accumulation of [3H]-chloroquine level at 1 uM after 1 hr relative to control. Put shortly:
(§1)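 Isogenic pfcrt transfectant lines C2GCO3 (wild-type allele), C4Dd2 and C67G8 (CQ-resistance alleles from Dd2 or 7G8). CQ accumulation ratio measured with and without reverser. Expressed as fold increase in accumulation ratio over control.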

In assay [2] the test system is Plasmodium falciparum. As to the kind of experiment: Response modification index, ratio of IC50 for Plasmodium falciparum C2GC03 expressing wild-type pfcrt allele in presence of drug to IC50 for Plasmodium falciparum C2GC03 expressing wild-type pfcrt allele in absence of 800 nM of drug. The format is functional. Put shortly: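 In a parasite proliferation assay on the isogenic pfcrt transfectant line C2GCO3 (wild-type allele), chloroquine IC50 was measured with and without the test compound at 800 nM. RMI is chloroquine IC50 with the compound divided by chloroquine IC50 without it.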

Assay [3] addresses Chloroquine resistance transporter (Plasmodium falciparum, UniProt Q9N623). The experiment in a line: Inhibition of chloroquine-resistant Plasmodium falciparum Dd2 CRT expressed in Xenopus laevis oocytes plasma membrane assessed as reduction of [3H]-chloroquine transportation after 1 to 2 hrs. Type of assay: cell-based. Put shortly: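 Xenopus oocytes expressing PfCRTCQR. Inhibition of [3H]CQ uptake measured over a range of reverser concentrations. IC50 derived from concentration-response data, reported as mean ± SEM.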

In assay [4] the target is T1, Chloroquine resistance transporter (Plasmodium falciparum). The experiment in a line: Inhibition of chloroquine-resistant Plasmodium falciparum Dd2 CRT expressed in Xenopus laevis oocytes plasma membrane assessed as reduction of [3H]-chloroquine transportation at 100 uM after 1 to 2 hrs. Type of assay: cell-based. Put shortly: (§2)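 Xenopus oocytes expressing PfCRT of the CQ-resistant (PfCRTCQR) or CQ-sensitive (PfCRTCQS) form. [3H]CQ uptake measured in the presence of reverser at 100 μM extracellular.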

Assay [5] deals with Plasmodium falciparum. The experiment in a line: Antiplasmodial activity against Plasmodium falciparum C67G8 expressing chloroquine-resistance-conferring pfcrt alleles assessed as parasite growth at 800 nM after 72 hrs by SYBR Green I-based fluorescence assay relative to control. The format is functional. The gist of the method:
(§3)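 Isogenic pfcrt transfectant lines (C2GCO3 wild-type allele; C4Dd2 and C67G8 carrying CQ-resistance-conferring alleles from Dd2 or 7G8). Parasite proliferation measured in the absence of CQ with test compound at 800 nM and expressed relative to untreated control.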

The test system of assay [6] is Plasmodium falciparum. The experiment in a line: Response modification index, ratio of IC50 for Plasmodium falciparum C4Dd2 expressing chloroquine-resistance-conferring pfcrt alleles in presence of drug to IC50 for Plasmodium falciparum C4Dd2 expressing chloroquine-resistance-conferring pfcrt alleles in absence of 800 nM of drug. Type of assay: functional. Put shortly:
(§4)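 Proliferation assays on isogenic pfcrt transfectant lines (C4Dd2, C67G8). CQ IC50 determined with and without 800 nM test compound. RMI calculated as CQ IC50 with compound divided by CQ IC50 without compound.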

In assay [7] the test system is Plasmodium falciparum. The experiment in a line: Antiplasmodial activity against Plasmodium falciparum C4Dd2 expressing chloroquine-resistance-conferring pfcrt alleles assessed as parasite growth at 800 nM after 72 hrs by SYBR Green I-based fluorescence assay relative to control. The format is functional. The gist of the method: as §3
The target of assay [8] is T1, Chloroquine resistance transporter (Plasmodium falciparum). The experiment in a line: Inhibition of CTR in Plasmodium falciparum C2GC03 expressing wild-type pfcrt allele assessed as increase of accumulation of [3H]-chloroquine level at 1 uM after 1 hr. The gist of the method:
as §1

Assay [9] has as its system Plasmodium falciparum. The experiment in a line: Response modification index, ratio of IC50 for Plasmodium falciparum C67G8 expressing chloroquine-resistance-conferring pfcrt alleles in presence of drug to IC50 for Plasmodium falciparum C67G8 expressing chloroquine-resistance-conferring pfcrt alleles in absence of 800 nM of drug. The format is functional. The gist of the method:
as §4

Assay [10] deals with T1, Chloroquine resistance transporter (Plasmodium falciparum). As to the kind of experiment: Inhibition of chloroquine-sensitive Plasmodium falciparum D10 CRT expressed in Xenopus laevis oocytes plasma membrane assessed as reduction of [3H]-chloroquine transportation at 100 uM after 1 to 2 hrs. Type of assay: cell-based. Put shortly: as §2
Assay [11] has the same target. As to the kind of experiment: Inhibition of CTR in Plasmodium falciparum C4Dd2 expressing chloroquine-resistance-conferring pfcrt alleles assessed as increase of accumulation of [3H]-chloroquine level at 1 uM after 1 hr relative to control. Put shortly:
as §1

Assay [12] has as its system Plasmodium falciparum. As to the kind of experiment: Antiplasmodial activity against Plasmodium falciparum C2GC03 expressing wild-type pfcrt allele assessed as parasite growth at 800 nM after 72 hrs by SYBR Green I-based fluorescence assay relative to control. The format is functional. Put shortly: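 Isogenic pfcrt transfectant parasite line C2GCO3 (wild-type pfcrt allele) was grown in a proliferation assay with the test compound at 800 nM and no chloroquine. Proliferation is expressed relative to untreated control.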

Active and inactive are the calls of the source. The calls are words filed in the database; no cut-off is given here.

Regarding `CN(C)CCCC(c1cccc(Cl)c1)c1ccccn1` (racemic), the fold change (FC) was found to be 2 in assay [1] and 2.7 in assay [11]. The “Ratio IC50” value with Plasmodium falciparum [2] turned out to be 0.95; in the assay on Plasmodium falciparum [6] it was 0.27; with Plasmodium falciparum [9], 0.35. Further, the IC50 in [3] was 66 µM. Besides, the inhibition entry in [4], in [8] and in [10] was “inactive” throughout. The results for the Activity in the assay with Plasmodium falciparum [5], in the assay on Plasmodium falciparum [7] and in the assay on Plasmodium falciparum [12] were 72%, 67% and 99%, respectively.

As for `CN(C)CCCCC(c1ccc(Cl)cc1)c1ccccn1` (racemic), the fold change (FC) in assay [1] worked out at 1.8; in assay [11], 2.4. Further, the figures for the “Ratio IC50” value in the assay with Plasmodium falciparum [2], with Plasmodium falciparum [6] and in the assay on Plasmodium falciparum [9] were 0.92, 0.28 and 0.39, respectively. The IC50 in assay [3] stood at 180 µM. Further, the inhibition entry in assay [4], in [8] and in assay [10] was “inactive” throughout. Besides, the figures for the Activity in the assay with Plasmodium falciparum [5], with Plasmodium falciparum [7] and with Plasmodium falciparum [12] were 79%, 74% and 100%, respectively.

What is called IC50 is the concentration needed to halve the response being measured.
